Calls of active or inactive are those of the source. The rule behind the calls is not given here.
What was measured:
Fibroblast [1] = test: Inhibition of heparan sulfate accumulation on cell membrane in Sanfilippo-B patient derived human fibroblast cells at 20 uM incubated for 48 hrs by indirect immunofluorescence staining analysis; assay type: functional, cell-based
How it was run: (§1)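 HDFa, MPS IIIA, MPS IIIB and MPS I patient fibroblasts in DMEM, 10% FBS, grown 48 h on coverslips with 20 μM compound. Double immunostained for HS (10E4) and Lamp1 with DAPI, confocal imaging. Mean fluorescence intensity expressed relative to untreated cells (d-enantiomers: percent positive cells), 50 random cells from three experiments.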

[2] = target: T1, Alpha-N-acetylglucosaminidase (Homo sapiens) (UniProt P54802); test: Inhibition of NAGLU in human HDFa cells using 4-methylumbelliferyl-N-acetyl-alpha-D-glucosaminide as substrate upto 1 mM by fluorescence based analysis; assay type: cell-based
T1 sequence (whole entry): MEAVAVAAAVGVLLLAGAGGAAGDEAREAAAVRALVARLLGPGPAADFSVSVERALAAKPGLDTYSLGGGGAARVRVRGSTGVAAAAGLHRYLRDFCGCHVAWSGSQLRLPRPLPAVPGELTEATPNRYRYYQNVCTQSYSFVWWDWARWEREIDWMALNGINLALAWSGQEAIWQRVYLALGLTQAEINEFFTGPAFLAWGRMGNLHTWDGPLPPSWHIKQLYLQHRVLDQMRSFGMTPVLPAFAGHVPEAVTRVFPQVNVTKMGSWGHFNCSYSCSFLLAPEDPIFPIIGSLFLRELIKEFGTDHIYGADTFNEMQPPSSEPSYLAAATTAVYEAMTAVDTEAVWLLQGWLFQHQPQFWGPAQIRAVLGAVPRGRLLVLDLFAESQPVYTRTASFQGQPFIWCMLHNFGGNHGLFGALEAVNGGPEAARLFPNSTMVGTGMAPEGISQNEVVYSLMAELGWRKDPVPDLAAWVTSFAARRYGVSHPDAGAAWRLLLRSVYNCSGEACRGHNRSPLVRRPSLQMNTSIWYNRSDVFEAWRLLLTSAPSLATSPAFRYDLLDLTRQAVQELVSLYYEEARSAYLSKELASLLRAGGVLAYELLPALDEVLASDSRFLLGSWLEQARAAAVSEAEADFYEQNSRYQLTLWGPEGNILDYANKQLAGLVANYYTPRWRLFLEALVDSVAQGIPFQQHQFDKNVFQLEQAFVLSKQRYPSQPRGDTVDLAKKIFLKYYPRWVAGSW
How it was run: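 HDFa fibroblast lysate (freeze–thaw, Lowry protein) incubated 2 h with 4-methylumbelliferyl-N-acetyl-α-D-glucosaminide (2 mM substrate solution) in Na-acetate buffer pH 4.5, compound added to the reaction up to 1 mM. Fluorogenic hydrolysis normalized per mg protein per hour.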

HeLa [3] = test: Downregulation of EXT1 protein expression in human HeLa cells at 20 uM incubated for 24 hrs by western blot analysis; assay type: functional, cell-based
SK-N-BE(2) [4] = test: Upregulation of NAGLU protein expression in human SK-NBE cells at 20 uM incubated for 24 hrs by western blot analysis; assay type: functional, cell-based
How it was run: (§2)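 Western blot of control SK-NBE clone and NAGLU-shRNA SK-NBE clone (RPMI, 10% FBS, puromycin 0.7 μg/mL) after 24 h at 20 μM. Lysis, Bradford assay, 50 μg per lane, nitrocellulose transfer, anti-NAGLU antibody overnight at 4 °C, HRP secondary and ECL. GAPDH re-probe for loading.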

HeLa [5] = test: Inhibition of heparan sulfate accumulation on cell membrane in human HeLa cells at 20 uM incubated for 48 hrs by indirect immunofluorescence staining analysis; assay type: functional, cell-based
How it was run: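 HeLa cells grown 48 h with compound, then immunostained with anti-HS antibody 10E4 to gauge membrane HS.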

Fibroblast [6] = test: Inhibition of lysosomal defects in Sanfilippo-B patient derived human fibroblast cells assessed as dispersion of lysosomes all over the cytoplasm at 20 uM incubated for 48 hrs by LAMP1 staining based indirect immunofluorescence assay; assay type: functional, cell-based; how it was run: as §1
Fibroblast [7] = test: Inhibition of lysosomal defects in Sanfilippo-B patient derived human fibroblast cells assessed as reduction in accumulation of enlarged LAMP1-positive lysosomal structures within the cytoplasm at 20 uM incubated for 48 hrs by LAMP1 staining based indirect immunofluorescence assay; assay type: functional, cell-based; how it was run: as §1
SK-N-BE(2) [8] = test: Effect on lysosome size and distribution in human SK-NBE cell clone assessed as at 20 uM incubated for 48 hrs by LAMP1 staining based indirect immunofluorescence assay; assay type: functional
How it was run: (§3)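 Control and NAGLU-silenced SK-NBE clones grown on coverslips with 20 μM compound for 48 h. Fixed in 3.7% formaldehyde, permeabilized with saponin/BSA buffer, stained with anti-Lamp1 or anti-HS 10E4 for 1 h, then Alexa secondaries. Confocal imaging with 63× objective. Scored as percent cells with enlarged Lamp1 structures or membrane HS, plus mean fluorescence intensity, over 50 random cells from three experiments.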

SK-N-BE(2) [9] = test: Inhibition of lysosomal defects in NAGLU-silenced human SK-NBE cell clones assessed as reduction in more concentrated lysosomal distribution in the perinuclear region of the cytoplasm at 20 uM incubated for 48 hrs by LAMP1 staining based indirect immunofluorescence assay; assay type: functional; how it was run: as §3
Fibroblast [10] = test: Inhibition of lysosomal defects in Sanfilippo-A patient derived human fibroblast cells assessed as reduction in accumulation of enlarged LAMP1-positive lysosomal structures within the cytoplasm at 20 uM incubated for 48 hrs by LAMP1 staining based indirect immunofluorescence assay; assay type: functional, cell-based; how it was run: as §1
[11] = test system: Alpha-N-acetylglucosaminidase (Homo sapiens), P54802 [UNDEFINED MUTATION]; test: Stabilization of mutated NAGLU in Sanfilippo-B patient derived human fibroblast cells assessed as increase in NAGLU activity using 4-methylumbelliferyl-N-acetyl-alpha-D-glucosaminide as substrate at 20 uM cells pretreated for 2 hrs with substrate followed by compound addition by fluorescence based analysis; assay type: cell-based
How it was run: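 Pellets of 5 × 10^5 MPS IIIB or HDFa fibroblasts lysed by 10 freeze–thaw cycles and clarified at 4 °C; protein by Lowry. Lysate incubated 2 h with 2 mM 4-methylumbelliferyl-N-acetyl-α-D-glucosaminide stock in 0.2 M Na-acetate pH 4.5, compound added at 20 μM. Activity normalized to protein, expressed as nmol substrate hydrolysed per h per mg.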

Fibroblast [12] = test: Upregulation of NAGLU protein expression in Sanfilippo-B patient derived human fibroblast cells at 20 uM incubated for 24 hrs by western blot analysis; assay type: functional, cell-based
How it was run: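 Sanfilippo B patient fibroblasts in DMEM, 10% FBS, treated 24 h with 20 μM compound. Lysates (50 μg per lane) blotted with anti-NAGLU antibody and HRP secondary with ECL detection; blots re-probed for β-actin as loading control.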

Fibroblast [13] = test: Effect on heparan sulfate changes in human fibroblast cells at 20 uM incubated for 48 hrs by indirect immunofluorescence staining analysis; assay type: functional, cell-based; how it was run: as §1
SK-N-BE(2) [14] = test: Upregulation of NAGLU protein expression in NAGLU-silenced human SK-NBE cell clones at 20 uM incubated for 24 hrs by western blot analysis; assay type: functional, cell-based; how it was run: as §2
Fibroblast [15] = test: Inhibition of heparan sulfate accumulation on cell membrane in MPS-1 patient derived human fibroblast cells at 40 uM incubated for 48 hrs by indirect immunofluorescence staining analysis; assay type: functional, cell-based
How it was run: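 MPS I patient fibroblasts grown on coverslips with 40 μM compound for 48 h. Immunostained for HS (10E4) and Lamp1 with DAPI, imaged by confocal microscopy. Mean fluorescence intensity expressed relative to untreated cells, 50 random cells from three independent experiments.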

Fibroblast [16] = test: Inhibition of lysosomal defects in MPS-1 patient derived human fibroblast cells assessed as reduction in accumulation of enlarged LAMP1-positive lysosomal structures within the cytoplasm at 20 uM incubated for 48 hrs by LAMP1 staining based indirect immunofluorescence assay; assay type: functional, cell-based; how it was run: as §1

inhibition [2] | Activity [11] | Structure (SMILES) | inhibition (Fibroblast [1]) | inhibition (HeLa [3]) | Activity (SK-N-BE(2) [4]) | inhibition (HeLa [5]) | inhibition (Fibroblast [6]) | inhibition (Fibroblast [7]) | Activity (SK-N-BE(2) [8]) | inhibition (SK-N-BE(2) [9]) | inhibition (Fibroblast [10]) | Activity (Fibroblast [12]) | Activity (Fibroblast [13]) | Activity (SK-N-BE(2) [14]) | inhibition (Fibroblast [15]) | inhibition (Fibroblast [16])
inactive | Active | Cl.OC[C@H]1[C@H](O)[C@@H](O)[C@H](O)CN1CCCCCOCC12CC3CC(CC(C3)C1)C2 | Active | inactive | Active | Active | Active | Active | inactive | Active | Active | Active | inactive | inactive | Active | inactive
inactive |  | CCCCN1C[C@@H](O)[C@H](O)[C@@H](O)[C@@H]1CO.Cl | Active | Active | Active | Active | Active | Active | inactive | Active | Active | Active | inactive | inactive | Active | inactive
inactive | Active | Cl.OC[C@@H]1NC[C@@H](O)[C@H](O)[C@H]1O | Active | Active | Active | Active | Active | Active | inactive | Active | Active | Active | inactive | inactive | Active | inactive

Structure (SMILES) | inhibition [2] | Activity [11] | inhibition (Fibroblast [1]) | inhibition (HeLa [3]) | Activity (SK-N-BE(2) [4]) | inhibition (HeLa [5]) | inhibition (Fibroblast [6]) | inhibition (Fibroblast [7]) | Activity (SK-N-BE(2) [8]) | inhibition (SK-N-BE(2) [9]) | inhibition (Fibroblast [10]) | Activity (Fibroblast [12]) | Activity (Fibroblast [13]) | Activity (SK-N-BE(2) [14]) | inhibition (Fibroblast [15]) | inhibition (Fibroblast [16])
COCCCCCCCCCN1C[C@@H](O)[C@H](O)[C@@H](O)[C@@H]1CO.Cl | inactive | Active | Active | inactive | Active | Active | Active | Active | inactive | Active | Active | Active | inactive | inactive | Active | inactive

Source: ChEMBL document CHEMBL5380783, “N-Substituted l-Iminosugars for the Treatment of Sanfilippo Type B Syndrome” (J Med Chem, 2023)
